Measured values as given in ChEMBL document CHEMBL4834429, “Discovery of Nanomolar Melanocortin-3 Receptor (MC3R)-Selective Small Molecule Pyrrolidine Bis-Cyclic Guanidine Agonist Compounds Via a High-Throughput "Unbiased" Screening Campaign” (J Med Chem, 2021).

Key:
Assay type in all cases: functional, cell-based
[1] = molecular target: Melanocortin receptor 4 (Mus musculus) (UniProt P56450); test: Agonist activity at mouse melanocortin receptor 4 expressed in HEK293 cells assessed as stimulation of intracellular cAMP accumulation at 10 uM incubated for 24 hrs by beta-galactosidase reporter gene assay relative to control; conditions: filed as agonist
Method in brief: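 After lysis, ONPG hydrolysis was read at 405 nm and normalized to Bradford protein and maximal NDP-MSH response. Duplicates, ≥3 independent experiments; 100 μM dropped from fits where toxic.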

[2] = molecular target: Melanocortin receptor 5 (Mus musculus, UniProt P41149); test: Agonist activity at mouse melanocortin receptor 5 expressed in HEK293 cells assessed as stimulation of intracellular cAMP accumulation incubated for 24 hrs by beta-galactosidase reporter gene assay
[3] = molecular target: Melanocortin receptor 3 (Mus musculus, UniProt P33033); test: Antagonist activity at mouse melanocortin receptor 3 expressed in HEK293 cells assessed as inhibition of NDP-MSH-induced intracellular cAMP accumulation incubated for 24 hrs by beta-galactosidase reporter gene assay
[4] = molecular target: Melanocyte-stimulating hormone receptor (Mus musculus, UniProt Q01727); test: Antagonist activity at mouse melanocortin receptor 1 expressed in HEK293 cells assessed as inhibition of NDP-MSH-induced intracellular cAMP accumulation incubated for 24 hrs by beta-galactosidase reporter gene assay
Sequence of Melanocyte-stimulating hormone receptor (Q01727 whole entry): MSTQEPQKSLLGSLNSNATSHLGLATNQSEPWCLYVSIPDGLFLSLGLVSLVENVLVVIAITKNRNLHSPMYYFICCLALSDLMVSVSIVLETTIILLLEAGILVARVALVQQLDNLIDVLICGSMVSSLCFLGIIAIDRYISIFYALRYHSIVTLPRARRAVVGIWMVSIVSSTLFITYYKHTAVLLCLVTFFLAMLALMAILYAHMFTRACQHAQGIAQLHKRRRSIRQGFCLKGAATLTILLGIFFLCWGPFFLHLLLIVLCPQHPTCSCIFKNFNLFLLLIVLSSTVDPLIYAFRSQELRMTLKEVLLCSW

Sequence of Melanocortin receptor 3 (P33033 whole entry): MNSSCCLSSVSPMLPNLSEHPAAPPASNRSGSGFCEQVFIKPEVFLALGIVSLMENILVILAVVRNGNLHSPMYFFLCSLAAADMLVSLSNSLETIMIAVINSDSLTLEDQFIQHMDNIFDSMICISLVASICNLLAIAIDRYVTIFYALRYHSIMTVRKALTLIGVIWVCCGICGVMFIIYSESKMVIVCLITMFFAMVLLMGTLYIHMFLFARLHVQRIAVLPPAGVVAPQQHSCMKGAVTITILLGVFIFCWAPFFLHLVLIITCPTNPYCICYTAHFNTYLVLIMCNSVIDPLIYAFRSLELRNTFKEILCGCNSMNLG
Sequence of Melanocortin receptor 5 (P41149 whole entry): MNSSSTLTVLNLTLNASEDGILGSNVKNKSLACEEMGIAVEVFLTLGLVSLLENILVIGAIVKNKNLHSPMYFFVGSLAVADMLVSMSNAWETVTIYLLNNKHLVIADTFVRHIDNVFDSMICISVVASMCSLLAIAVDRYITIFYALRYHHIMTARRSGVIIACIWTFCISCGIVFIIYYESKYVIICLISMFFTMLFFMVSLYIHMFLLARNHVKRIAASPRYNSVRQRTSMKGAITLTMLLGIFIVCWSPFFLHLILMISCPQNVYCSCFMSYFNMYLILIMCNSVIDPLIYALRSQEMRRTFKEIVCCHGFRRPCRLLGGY
Sequence of Melanocortin receptor 4 (Mus musculus) (P56450 whole entry): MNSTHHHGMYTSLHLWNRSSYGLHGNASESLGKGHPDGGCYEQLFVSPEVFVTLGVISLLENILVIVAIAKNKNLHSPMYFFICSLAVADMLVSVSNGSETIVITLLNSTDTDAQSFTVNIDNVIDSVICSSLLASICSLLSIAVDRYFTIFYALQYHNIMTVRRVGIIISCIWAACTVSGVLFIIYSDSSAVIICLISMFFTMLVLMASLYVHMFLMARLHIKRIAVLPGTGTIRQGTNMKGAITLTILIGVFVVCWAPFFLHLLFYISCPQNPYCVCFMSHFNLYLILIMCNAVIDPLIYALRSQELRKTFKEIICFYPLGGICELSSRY

Emax [1]: 51%
EC50 [2]: 2.18 µM
EC50 [3]: > 100 µM
EC50 [4]: > 100 µM
SMILES: CCC[C@@H]1CN([C@H](Cc2ccccc2)CN2CCC[C@H]2CN2C(=N)NC[C@H]2CC(C)C)C(=N)N1CCCC(C)C
